Experimental data from ChEMBL document CHEMBL4334552, “Discovery of BMS-986260, a Potent, Selective, and Orally Bioavailable TGFβR1 Inhibitor as an Immuno-oncology Agent” (ACS Med Chem Lett, 2020).
Activity calls are given as the source filed them. The calls are words filed in the database; no cut-off is given here.

Key:
[1] = Efflux ratio of permeability in human Caco2 cells; type: ADME, cell-based; details: Caco-2
[2] = MRT in Beagle dog at 1 mg/kg, iv; type: ADME, organism-based, Canis lupus familiaris; details: in vivo
Outline: (§1)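 Male Beagle dogs (n = 2) were pretreated with pentagastrin and dosed iv at 1 mg/kg and po at 5 mg/kg. The oral vehicle was 5% ethanol, 45% PEG400 and 50% 25 mM acetate buffer pH 4.0. The iv vehicle was 5:45:50 EtOH/PEG400/saline at 1 mL/kg.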

[3] = MRT in Sprague Dawley rat at 5 mg/kg, iv; type: ADME, organism-based; details: in vivo
Outline: (§2)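 Male Sprague–Dawley rats (n = 3) received a PEG400 solution iv at 5 mg/kg and po at 10 mg/kg.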

[4] = molecular target: T1, Nuclear receptor subfamily 1 group I member 2 (Homo sapiens, UniProt O75469); experiment: Activation of PXR (unknown origin)
T1 sequence (O75469 whole entry): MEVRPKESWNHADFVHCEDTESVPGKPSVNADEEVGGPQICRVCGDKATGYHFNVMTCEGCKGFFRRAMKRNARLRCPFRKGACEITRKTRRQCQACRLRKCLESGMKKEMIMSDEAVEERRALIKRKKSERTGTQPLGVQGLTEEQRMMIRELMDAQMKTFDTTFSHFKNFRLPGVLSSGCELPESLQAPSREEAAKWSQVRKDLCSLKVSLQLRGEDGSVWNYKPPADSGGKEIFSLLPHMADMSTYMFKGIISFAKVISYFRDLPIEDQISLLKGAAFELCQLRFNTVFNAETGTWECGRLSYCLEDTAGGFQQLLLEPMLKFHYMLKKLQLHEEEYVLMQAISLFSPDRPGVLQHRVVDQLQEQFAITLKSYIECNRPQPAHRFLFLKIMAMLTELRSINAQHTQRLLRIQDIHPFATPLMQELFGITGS

[5] = molecular target: TGF-beta receptor type-2 (Homo sapiens, UniProt P37173); experiment: Inhibition of wild type His-tagged TGFBR2 kinase domain (unknown origin) incubated for 1 hr by HTRF analysis
[6] = molecular target: Phosphodiesterase 4 (Homo sapiens, UniProt P27815+Q08499+Q07343+Q08493); experiment: Inhibition of PDE4 (unknown origin) by HTRF assay; type: protein assay
[7] = Tmax in Beagle dog at 5 mg/kg, po; type: ADME, organism-based, Canis lupus familiaris; details: in vivo; outline: as §1
[8] = tested on: Salmonella typhimurium; experiment: Genotoxicity against Salmonella typhimurium by Ames test; type: toxicity, organism-based; details: salmonella enterica subsp. enterica serovar typhimurium
[9] = Total AUC in Balb/C mouse at 5 mg/kg, iv; type: ADME, organism-based; parameters: dose 5 mg/kg, route intravenous, time AUCmax; details: in vivo
Outline: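 Male Balb/C mice (n = 3) dosed iv at 5 mg/kg and po at 10 mg/kg. Vehicle was 70% 25 mM acetate buffer pH 4.0, 5% ethanol and 25% PEG 400.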

[10] = Cardiovascular toxicity in dog assessed as valvulo-pathy at 5 mg/kg, po for 10 days; type: organism-based, Canis lupus familiaris; details: in vivo, 240 h
Outline: (§3)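 Exploratory toxicology studies of 10 days with daily oral dosing in rats and dogs. Cardiovascular findings, including valvulopathy and aortic pathology, were assessed.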

[11] = molecular target: T2, Cytochrome P450 3A4 (Homo sapiens, UniProt P08684); experiment: Inhibition of recombinant CYP3A4 (unknown origin); type: ADME
[12] = Clearance in Sprague Dawley rat at 5 mg/kg, iv; type: ADME, organism-based; details: in vivo
Outline: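 Male Sprague–Dawley rats, n = 3, given 5 mg/kg iv or 10 mg/kg po as a PEG400 solution.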

[13] = Half life in Balb/C mouse at 5 mg/kg, iv; type: ADME, organism-based; details: in vivo
Outline: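 Male Balb/C mice (n = 3) dosed iv at 5 mg/kg in the same PK study as a 10 mg/kg oral arm. Vehicle was 70% 25 mM acetate buffer pH 4.0, 5% ethanol, 25% PEG 400. Half-life was taken from the iv arm.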

[14] = Intrinsic permeability in human Caco2 cells; type: ADME, cell-based; details: Caco-2
[15] = tested on: 4T1; experiment: Inhibition of metastasis in mouse 4T1 cells allografted in Balb/C mouse at 3.75 to 7.5 mg/kg, po qd for 28 days cotreated with anti-PD1 at 10 mg/kg, ip every 4 days for 3 doses by India ink/Fekete's solution based staining; type: functional, organism-based
[16] = Metabolic stability of compound in human liver microsomes assessed as compound remaining; type: ADME, Microsome
[17] = molecular target: T2, Cytochrome P450 3A4; experiment: Induction of recombinant CYP3A4 (unknown origin) up to 24 microM; type: ADME; details: recombinant enzyme
[18] = molecular target: Cytochrome P450 2C19 (Homo sapiens, UniProt P33261); experiment: Inhibition of recombinant CYP2C19 (unknown origin); type: ADME
[19] = molecular target: T3, Cytochrome P450 1A2 (Homo sapiens, UniProt P05177); experiment: Induction of recombinant CYP1A2 (unknown origin) up to 24 microM; type: ADME; details: recombinant enzyme
T3 sequence (P05177 whole entry): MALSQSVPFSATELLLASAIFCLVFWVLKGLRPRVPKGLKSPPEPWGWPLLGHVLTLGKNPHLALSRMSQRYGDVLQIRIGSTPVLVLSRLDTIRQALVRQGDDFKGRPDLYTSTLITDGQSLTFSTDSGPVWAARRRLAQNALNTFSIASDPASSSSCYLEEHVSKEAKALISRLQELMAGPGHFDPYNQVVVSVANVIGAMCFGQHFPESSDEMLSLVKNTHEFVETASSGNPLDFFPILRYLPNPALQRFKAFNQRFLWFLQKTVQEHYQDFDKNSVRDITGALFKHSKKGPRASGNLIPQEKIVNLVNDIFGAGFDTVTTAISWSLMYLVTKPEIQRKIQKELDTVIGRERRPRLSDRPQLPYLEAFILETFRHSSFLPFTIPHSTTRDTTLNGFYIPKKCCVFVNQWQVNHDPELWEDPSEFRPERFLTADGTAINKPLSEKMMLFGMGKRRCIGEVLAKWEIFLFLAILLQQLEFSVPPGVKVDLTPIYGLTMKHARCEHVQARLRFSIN

[20] = Cardiovascular toxicity in dog assessed as aortic pathology at 5 mg/kg, po for 10 days; type: organism-based, Canis lupus familiaris; details: in vivo, 240 h; outline: as §3
[21] = Protein binding in human serum assessed as unbound fraction; type: ADME, cell-free
[22] = Cardiovascular toxicity in rat assessed as valvulo-pathy at 1 mg/kg, po for 10 days; type: organism-based; details: in vivo, 240 h; outline: as §3
[23] = molecular target: T4, PXR (Homo sapiens, UniProt O75469); experiment: Activation of PXR (unknown origin) relative to control
T4 sequence (O75469 whole entry): T1 sequence (O75469 whole entry)

[24] = Cmax in Balb/C mouse at 10 mg/kg, po; type: ADME, organism-based; parameters: dose 10 mg/kg, route oral; details: in vivo
Outline: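 Male Balb/C mice, n = 3, dosed at 5 mg/kg iv or 10 mg/kg po. The vehicle was 70% 25 mM acetate buffer pH 4.0, 5% ethanol and 25% PEG 400.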

[25] = molecular target: Cytochrome P450 2D6 (Homo sapiens, UniProt P10635); experiment: Induction of recombinant CYP2D6 (unknown origin) up to 24 microM; type: ADME; details: recombinant enzyme
[26] = Total AUC in Sprague Dawley rat at 5 mg/kg, iv; type: ADME, organism-based; parameters: dose 5 mg/kg, route intravenous, time AUCmax; details: in vivo; outline: as §2

T2 sequence (P08684 whole entry): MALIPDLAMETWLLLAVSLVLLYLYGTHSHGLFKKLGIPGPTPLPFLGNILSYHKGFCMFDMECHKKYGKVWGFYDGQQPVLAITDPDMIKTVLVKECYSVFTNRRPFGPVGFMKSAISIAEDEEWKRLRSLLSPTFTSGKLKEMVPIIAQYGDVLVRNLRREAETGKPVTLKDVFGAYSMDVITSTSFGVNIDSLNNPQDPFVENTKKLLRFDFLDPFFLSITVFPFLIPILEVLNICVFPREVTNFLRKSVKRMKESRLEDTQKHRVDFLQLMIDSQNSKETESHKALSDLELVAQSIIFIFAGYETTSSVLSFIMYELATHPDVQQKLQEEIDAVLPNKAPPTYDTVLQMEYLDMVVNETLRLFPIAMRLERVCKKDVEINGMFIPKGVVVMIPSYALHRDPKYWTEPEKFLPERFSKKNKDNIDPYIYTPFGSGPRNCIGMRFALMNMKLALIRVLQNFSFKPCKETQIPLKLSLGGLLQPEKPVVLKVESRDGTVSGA
Cytochrome P450 2C19, sequence (P33261 whole entry): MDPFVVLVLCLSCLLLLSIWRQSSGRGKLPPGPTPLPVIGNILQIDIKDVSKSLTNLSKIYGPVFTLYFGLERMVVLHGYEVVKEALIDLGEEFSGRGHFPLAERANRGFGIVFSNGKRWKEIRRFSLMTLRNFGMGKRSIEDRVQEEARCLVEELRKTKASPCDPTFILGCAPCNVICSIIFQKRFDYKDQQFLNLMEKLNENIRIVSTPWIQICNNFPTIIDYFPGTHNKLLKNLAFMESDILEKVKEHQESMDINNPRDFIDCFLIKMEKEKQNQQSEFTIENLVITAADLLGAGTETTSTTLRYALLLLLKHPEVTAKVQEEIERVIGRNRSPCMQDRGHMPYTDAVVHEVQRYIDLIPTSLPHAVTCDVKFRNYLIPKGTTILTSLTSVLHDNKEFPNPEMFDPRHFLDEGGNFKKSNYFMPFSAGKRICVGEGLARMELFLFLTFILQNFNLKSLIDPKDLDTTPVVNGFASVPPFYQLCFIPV
TGF-beta receptor type-2, sequence (P37173 whole entry, the tested form may be a part): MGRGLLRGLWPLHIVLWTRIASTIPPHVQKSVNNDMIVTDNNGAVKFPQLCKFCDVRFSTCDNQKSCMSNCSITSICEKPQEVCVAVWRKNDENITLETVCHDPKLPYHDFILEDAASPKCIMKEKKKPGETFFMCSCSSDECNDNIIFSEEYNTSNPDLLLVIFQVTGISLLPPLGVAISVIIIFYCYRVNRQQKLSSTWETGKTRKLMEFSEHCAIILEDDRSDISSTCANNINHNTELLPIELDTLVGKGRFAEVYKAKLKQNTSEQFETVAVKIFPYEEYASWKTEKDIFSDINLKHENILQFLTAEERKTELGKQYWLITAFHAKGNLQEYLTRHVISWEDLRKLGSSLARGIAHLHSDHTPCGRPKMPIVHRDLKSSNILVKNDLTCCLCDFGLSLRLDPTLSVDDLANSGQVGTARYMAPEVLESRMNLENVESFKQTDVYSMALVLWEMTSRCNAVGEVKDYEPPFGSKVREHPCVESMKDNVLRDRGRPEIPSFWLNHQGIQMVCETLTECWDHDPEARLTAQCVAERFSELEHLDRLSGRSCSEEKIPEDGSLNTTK
Cytochrome P450 2D6, sequence (P10635 whole entry): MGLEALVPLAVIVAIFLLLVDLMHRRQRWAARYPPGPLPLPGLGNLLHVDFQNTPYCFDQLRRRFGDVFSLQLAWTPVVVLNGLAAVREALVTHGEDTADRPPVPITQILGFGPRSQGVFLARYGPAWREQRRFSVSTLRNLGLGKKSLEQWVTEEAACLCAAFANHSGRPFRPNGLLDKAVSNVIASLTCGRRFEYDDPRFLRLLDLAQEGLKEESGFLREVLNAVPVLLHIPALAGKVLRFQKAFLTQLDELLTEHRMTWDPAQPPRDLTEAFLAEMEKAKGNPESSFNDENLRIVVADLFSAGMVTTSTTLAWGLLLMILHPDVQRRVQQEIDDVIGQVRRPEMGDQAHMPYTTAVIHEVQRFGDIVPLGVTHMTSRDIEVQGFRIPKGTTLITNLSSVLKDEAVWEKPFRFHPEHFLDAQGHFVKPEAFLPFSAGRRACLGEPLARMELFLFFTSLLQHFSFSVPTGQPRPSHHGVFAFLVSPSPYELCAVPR

N#Cc1cnc2ccc(-c3c(-c4ccc(F)c(Cl)c4)ncn3CCO)nn12
efflux ratio [1]: 2.5
MRT [2]: 3.1 h
MRT [3]: 7.2 h
EC50 [4]: > 24 µM
IC50 [5]: > 15 µM
IC50 [6]: 11 µM
Tmax [7]: 0.67 h
Activity [8]: Non-Toxic
AUC [9]: 26.3 µM·h
Activity [10]: Toxic
IC50 [11]: > 20 µM
clearance [12]: 5.6 mL/min/kg
half-life [13]: 9.1 h
Papp [14]: 27.2 ×10⁻⁶ cm/s
inhibition [15]: Active
Stability [16]: 77%
Activity [17]: Not Active
IC50 [18]: > 20 µM
Activity [19]: Not Active
Activity [20]: Toxic
fraction unbound [21]: 0.1
Activity [22]: Toxic
Emax [23]: 44%
Cmax [24]: 16 µM
Activity [25]: Not Active
AUC [26]: 39.6 µM·h
